Screens deposited in PubChem by several laboratories.
PRMT1 inh: PRMT1 (human) inhibition, primary screen; inhibition, % at 2.79 µM; Q99873; hit rate 1.3% among 370,000; recombinant PRMT1, activity-based probe fluorescence polarization;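 active means inhibition above about 21% made by adding two undisclosed values, limit read from the data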
TDP2 absorb: blocks human TDP2 phosphodiesterase activity. O95551. recombinant TDP2, T5PNP hydrolysis, p-nitrophenol absorbance 415 nm. inhibition, % at 12.8 µM. hit rate 0.34% among 370,000. AID 720702;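 active means inhibition above the mean of all tested compounds plus 3 SD, set per campaign, cut at about 25% in these data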;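 further: 0% = DMSO with enzyme and 100% = buffer with substrate but no TDP2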
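Material: recombinant human TDP2; quantity: TDP2 enzyme at 120 nM final; medium: Tris-HCl pH 7.5 with MgCl2; compound: single concentration, 12.8 µM nominal, with 1% DMSO; incubation: 2 h enzyme incubation at 37 °C; signal: epi absorbance; measure: percent inhibition; benchmarks: high control without enzyme, low control DMSO plus TDP2; repeats: singlicate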
GSTO1 counter: blocks human GSTO1 in RBBP9 counter-screen | recombinant GSTO1, activity-based probe fluorescence polarization | hit rate 1.1% among 300,000 | P78417 | inhibition, % at 5.96 µM;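 active means inhibition above the campaign mean inhibition plus 3 SD, cut at about 35% in these data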;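 further: 0% = GSTO1-1 with DMSO and 100% = wells lacking GSTO1-1 enzyme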
Target sequence (P78417 whole entry, looked up): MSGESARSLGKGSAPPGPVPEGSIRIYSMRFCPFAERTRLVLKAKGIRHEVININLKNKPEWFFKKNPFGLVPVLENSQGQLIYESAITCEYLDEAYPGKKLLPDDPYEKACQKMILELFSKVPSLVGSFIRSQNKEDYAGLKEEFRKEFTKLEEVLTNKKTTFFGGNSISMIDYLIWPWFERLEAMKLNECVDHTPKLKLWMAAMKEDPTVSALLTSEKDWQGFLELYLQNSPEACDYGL
Apaf-1 inh: blocks human Apaf-1 apoptosome activity | O14727 | hit rate 0.71% among 330,000 | AID 489030 | inhibition, % at 20 µM | reconstituted apoptosome caspase-3 activity, DEVD-Rh110 fluorescence; active means inhibition of at least 40% at 20 µM;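 further: plate controls were DMSO wells for no effect and DEVD-CHO caspase inhibitor wells for full effect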
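Material: reconstituted apoptosome with Apaf-1, cytochrome c, caspase-9, procaspase-3, dATP. Technique: Rh110 fluorescence intensity. Buffer or medium: pH 7.5 Hepes buffer with CHAPS, BSA, DTT. Times: 30 min plus 50 min, RT.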
PAD4 FP inh: inhibitors of human PAD4. inhibition, % at 6.36 µM. recombinant PAD4, RCA probe fluorescence polarization. Q9UM07. hit rate 0.41% among 330,000;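 active means percent inhibition above a cutoff equal to the mean of all tested compounds plus 3 SD, cut at about 15% in these data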;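 further: 0% = PAD4 with RCA probe and DMSO and 100% = probe without PAD4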
Numbers without * were called inactive; / = not tested or not shown. A selection: hits, their analogues and other compounds. The true share with any hit is near 2.6%.

SMILES	PRMT1 inh	TDP2 absorb	GSTO1 counter	Apaf-1 inh	PAD4 FP inh
CCCNC(=O)c1nnsc1S(=O)(=O)c1ccc(Cl)cc1	78*	-2	/	8	/
COc1cc(/C=C2\C(=O)N(c3cccc(C(=O)O)c3)N=C2C)ccc1OCc1ccccc1	0	21	/	/	/
C/C(=N/Nc1ccc(C(=O)O)cc1)c1ccc(O)c(O)c1O	7	6	45*	21	2
COC(=O)Nc1cc(C(=O)c2ccc(Cl)cc2Cl)c[nH]1	24*	-10	0	5	-15
COc1ccc2c(c1)CN1C(=O)N(CCc3ccccc3)S(=O)(=O)CC21 (stereo unspecified)	0	-6	/	/	/
COc1ccc(/C=N/NC(=O)Cn2nnc3ccccc32)cc1OC	-3	2	-1	4	0
CCCn1nc([N+](=O)[O-])c(C(C#N)c2nc3ccccc3o2)c(Cl)c1=O (stereo unspecified)	22*	11	-14	24	8
O=C(NC1CCCCN(Cc2cccc(C(F)(F)F)c2)C1=O)c1ccc(COc2ccccc2)cc1 (stereo unspecified)	0	-1	/	/	/
COc1ccc(NCc2nnc(SCC(=O)Nc3cc(C)cc(C)c3)o2)cc1	24*	-2	0	13	-8
CCN(CC)CCNc1ncnc2c1sc1nc(N3CCOCC3)c3c(c12)CCCC3	1	5	2	-2	-4
CCOC(=O)[C@]12CCC=C1N(Cc1ccc3c(c1)OCO3)C(=O)[C@H](CC(=O)NCCCN1CCCC1=O)C2	-3	-1	/	/	/
O=C(/C=C/c1ccco1)N(c1ccccn1)c1ccccn1	9	14	42*	1	5
CC(C)(C)n1nnnc1C(c1cccnc1)N1CCN(c2cccc(C(F)(F)F)c2)CC1 (stereo unspecified)	1	1	4	9	-3
CC(C)CC(C(=O)Nc1oc(-c2ccco2)c(-c2ccco2)c1C#N)N1C(=O)c2ccccc2C1=O (stereo unspecified)	25*	1	7	20	-2
c1ccc(-c2c(-c3ccccc3)n(Cc3ccco3)c3ncnc(NCCCn4ccnc4)c23)cc1	2	-8	11	42*	-4
CCOc1cc(C(=O)N2CCN=C2SC)cc(OCC)c1OCC	24*	8	-2	0	-1
CN(C)c1ccc(CCc2ccc(N)cc2)cc1	-2	3	-6	-4	-2
Cc1ccnc(NS(=O)(=O)c2ccc(NC(=O)c3ccc([N+](=O)[O-])s3)cc2)n1	1	2	37*	-3	-2
Cc1oc(C)c2c(=O)ccc3c(c12)OC(N)=C(C#N)C3c1ccccc1 (stereo unspecified)	22*	-17	-3	15	-4
COc1ccccc1-n1c(SC)nc2c(sc(=S)n2-c2ccccc2)c1=O	2	-3	/	10	/
Oc1ccc(CNc2ccc(F)cc2)c2cccnc12	6	-9	15	11	-7
CCN(CC)c1ccc2cc(NC(=O)CCC(=O)O)c(=O)oc2c1	34*	-10	-23	-10	1
CCOC(=O)CC1(C)Oc2ccccc2N1S(=O)(=O)c1ccc(C)cc1 (stereo unspecified)	-8	-20	/	/	/
Cc1cc(C(=O)NNC(=O)/C=C/c2ccco2)c(C)o1	23*	-7	/	2	/
Cn1cc(C(=O)N/N=C/c2c(O)ccc3ccccc23)ccc1=O	-3	-16	39*	-3	5
SMILES	PRMT1 inh	TDP2 absorb	GSTO1 counter	Apaf-1 inh	PAD4 FP inh
Cc1cccc(C2C3=C(Nc4[nH]n(-c5ccccc5)c(=O)c42)c2ccccc2C3=O)c1 (stereo unspecified)	21*	-11	/	/	/
c1ccc(-c2nn(Cc3ncco3)c3ccccc23)cc1	-3	4	/	/	/
N#CC(C#N)=C1C=CC=CN1/C(=C\c1ccccc1)C(=O)c1cccs1	20	5	9	-6	-3
CC(C)(C)OC(=O)NCCCC1=CC2=CC(=O)C(C)(OC(=O)c3ccc(Cl)nc3)C(=O)C2=CO1 (stereo unspecified)	/	/	22	-1	25*
CSc1ccc(/C=N/n2c(COc3ccccc3)n[nH]c2=S)cc1	22*	-9	0	18	1
O=c1c(Br)ccc(Br)cc1Br	62*	4	/	/	/
